Assay results: ChEMBL document CHEMBL1153312, “Discovery of substituted 2,4,4-triarylimidazoline derivatives as potent and selective neuropeptide Y Y5 receptor antagonists” (Bioorg Med Chem Lett, 2009)
pIC50: −log10 of the molar value. One block for each compound: values may come before it.

Columns and labels:
[1] = molecular target: T1, Neuropeptide Y receptor type 5 (Homo sapiens, UniProt Q15761); test: Displacement of [125I]PYY from human recombinant neuropeptide Y5 receptor expressed in thymidine kinase-deficient mouse LM cells; format: cell-based
T1 sequence (Q15761 whole entry): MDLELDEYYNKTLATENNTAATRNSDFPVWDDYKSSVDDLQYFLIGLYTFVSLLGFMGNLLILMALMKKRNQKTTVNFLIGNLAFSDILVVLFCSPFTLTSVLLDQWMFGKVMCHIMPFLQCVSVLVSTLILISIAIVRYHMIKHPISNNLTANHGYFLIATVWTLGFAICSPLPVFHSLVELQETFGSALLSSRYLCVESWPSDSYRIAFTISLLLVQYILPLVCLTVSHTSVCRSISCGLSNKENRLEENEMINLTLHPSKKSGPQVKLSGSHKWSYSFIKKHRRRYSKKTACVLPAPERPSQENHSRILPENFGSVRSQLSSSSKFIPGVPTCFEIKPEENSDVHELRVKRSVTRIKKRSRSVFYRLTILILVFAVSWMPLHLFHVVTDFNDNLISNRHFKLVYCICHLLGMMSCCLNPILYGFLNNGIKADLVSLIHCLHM
Method in brief: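 [125I]PYY displacement in membranes of LMtk- cells expressing recombinant human Y5 receptor; IC50 determined.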

[2] = Plasma concentration in Sprague-Dawley rat at 10 mg/kg, po after 2 hrs; format: ADME, organism-based; parameters: dose 10 mg/kg, route oral
Method in brief: (§1)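 Rats dosed orally at 10 mg/kg; plasma, brain (nmol/g) and CSF levels measured 2 h post-dose. Brain-to-plasma and CSF-to-brain ratios were calculated from these levels.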

Brain = test: Drug level in Sprague-Dawley rat brain at 10 mg/kg, po after 2 hrs; format: ADME, organism-based; parameters: dose 10 mg/kg, route oral; settings: in vivo; method in brief: as §1
[3] = Drug level in Sprague-Dawley rat cerebrospinal fluid at 10 mg/kg, po after 2 hrs; format: ADME, organism-based; parameters: dose 10 mg/kg, route oral; settings: read-out: Drug uptake; method in brief: as §1
[4] = Ratio of drug level in brain to plasma of Sprague-Dawley rat at 10 mg/kg, po after 2 hrs; format: ADME, organism-based; parameters: dose 10 mg/kg, route oral; settings: read-out: BPR; method in brief: as §1
[5] = Ratio of drug level in cerebrospinal fluid to brain of Sprague-Dawley rat at 10 mg/kg, po after 2 hrs; format: ADME, organism-based, CSF/Brain; parameters: dose 10 mg/kg, route oral; settings: in vivo; method in brief: as §1
[6] = molecular target: T1, Neuropeptide Y receptor type 5; test: Antagonist activity at human recombinant neuropeptide Y5 receptor expressed in thymidine kinase-deficient mouse LM cells assessed as inhibition of neuropeptide-induced increase in intracellular calcium level; format: functional, cell-based
[7] = molecular target: T2, Neuropeptide Y receptor type 1 (Homo sapiens) (UniProt P25929); test: Binding affinity to human neuropeptide Y1 receptor
T2 sequence (whole entry): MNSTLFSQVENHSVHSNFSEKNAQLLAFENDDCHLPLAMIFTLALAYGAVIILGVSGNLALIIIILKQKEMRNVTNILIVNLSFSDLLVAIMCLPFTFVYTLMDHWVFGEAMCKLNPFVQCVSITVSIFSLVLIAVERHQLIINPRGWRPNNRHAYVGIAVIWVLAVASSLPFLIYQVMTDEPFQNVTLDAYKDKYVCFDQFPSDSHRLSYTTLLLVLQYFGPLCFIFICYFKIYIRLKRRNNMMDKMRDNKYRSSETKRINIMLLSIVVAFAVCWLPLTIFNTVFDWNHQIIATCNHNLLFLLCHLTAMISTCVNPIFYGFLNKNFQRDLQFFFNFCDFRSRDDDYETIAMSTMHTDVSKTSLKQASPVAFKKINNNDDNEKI

[8] = molecular target: T3, Neuropeptide Y receptor type 2 (Homo sapiens) (UniProt P49146); test: Binding affinity to human neuropeptide Y2 receptor
T3 sequence (whole entry): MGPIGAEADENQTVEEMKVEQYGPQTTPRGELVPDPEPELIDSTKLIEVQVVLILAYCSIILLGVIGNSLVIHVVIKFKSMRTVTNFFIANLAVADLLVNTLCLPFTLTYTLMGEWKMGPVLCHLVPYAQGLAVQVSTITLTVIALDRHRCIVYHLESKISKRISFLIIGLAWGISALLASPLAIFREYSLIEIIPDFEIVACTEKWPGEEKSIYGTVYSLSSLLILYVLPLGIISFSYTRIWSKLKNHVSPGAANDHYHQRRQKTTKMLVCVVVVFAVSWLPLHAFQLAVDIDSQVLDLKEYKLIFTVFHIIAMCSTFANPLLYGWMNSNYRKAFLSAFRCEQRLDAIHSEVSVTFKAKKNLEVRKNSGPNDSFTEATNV

[9] = molecular target: Neuropeptide Y receptor type 4 (Homo sapiens) (UniProt P50391); test: Binding affinity to human neuropeptide Y4 receptor
Neuropeptide Y receptor type 4 (Homo sapiens), sequence (P50391 whole entry): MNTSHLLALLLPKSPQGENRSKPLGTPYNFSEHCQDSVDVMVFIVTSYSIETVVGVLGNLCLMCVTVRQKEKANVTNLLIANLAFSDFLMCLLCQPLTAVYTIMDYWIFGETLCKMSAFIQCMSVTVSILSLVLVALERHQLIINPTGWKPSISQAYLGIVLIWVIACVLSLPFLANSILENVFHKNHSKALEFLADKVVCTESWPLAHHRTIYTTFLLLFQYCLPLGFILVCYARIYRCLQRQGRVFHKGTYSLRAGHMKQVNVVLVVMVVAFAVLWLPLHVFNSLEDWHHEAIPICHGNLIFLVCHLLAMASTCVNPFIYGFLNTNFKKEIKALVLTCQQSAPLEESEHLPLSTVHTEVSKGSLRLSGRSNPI

Rattus norvegicus [10] = test: Inhibition of D-Trp34NPY-induced food intake in Sprague-Dawley rat at 3 mg/kg, po administered 2 hrs before D-Trp34NPY challenge measured for 2 hrs; format: functional; parameters: scale not given: the % may be the effect or the level left
Method in brief: (§2)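 Oral dosing 2 h before third-ventricle injection of D-Trp34NPY, with artificial CSF as vehicle control. Cumulative food intake was recorded over the following 2 h. Data are mean ± SEM, n = 7–8, with P < 0.05 versus the agonist-only group.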

Rattus norvegicus [11] = test: Inhibition of D-Trp34NPY-induced food intake in Sprague-Dawley rat at 10 mg/kg, po administered 2 hrs before D-Trp34NPY challenge measured for 2 hrs; format: functional; parameters: scale not given: the % may be the effect or the level left; method in brief: as §2
Rattus norvegicus [12] = test: Inhibition of D-Trp34NPY-induced food intake in Sprague-Dawley rat at 30 mg/kg, po administered 2 hrs before D-Trp34NPY challenge measured for 2 hrs; format: functional; parameters: scale not given: the % may be the effect or the level left; method in brief: as §2

SMILES: N#Cc1cncc(C2=NC(c3ccc(F)cc3)(c3ccc(F)cc3)CN2)c1
pIC50 [1]: 7.77

SMILES: Fc1ccc(C2(c3ccc(F)cc3)CNC(c3ccc(C(F)(F)F)cc3)=N2)cc1
pIC50 [1]: 6.80

SMILES: Fc1ccc(C2(c3ccc(F)cc3)CNC(c3cnccn3)=N2)cc1
pIC50 [1]: 8.37
concentration at 2 h [2]: 1200 nM
Drug uptake (Brain): 5.9 nmol/g
concentration at 2 h [3]: 64 nM
Kp at 2 h [4]: 4.9
Ratio [5]: 0.01
pIC50 [6]: 8.62
Activity [7]: > 10 µM
Activity [8]: > 10 µM
Activity [9]: > 10 µM
Activity (Rattus norvegicus [10]): 20%
Activity (Rattus norvegicus [11]): 42%
Activity (Rattus norvegicus [12]): 60%

SMILES: Fc1ccc(C2(c3ccc(F)cc3)CNC(c3cccs3)=N2)cc1
pIC50 [1]: 7.27

SMILES: Fc1ccc(C2(c3ccc(F)cc3)CNC(c3cccnc3)=N2)cc1
pIC50 [1]: 8.14

SMILES: Fc1ccc(C2(c3ccc(F)cc3)CNC(c3cccnn3)=N2)cc1
pIC50 [1]: 6.25

SMILES: Fc1ccc(C2(c3ccc(F)cc3)CNC(c3ncccn3)=N2)cc1
pIC50 [1]: 6.46

SMILES: O=c1cccc(C2=NC(c3ccc(F)cc3)(c3ccc(F)cc3)CN2)[nH]1
pIC50 [1]: 8.09

SMILES: Fc1ccc(C2(c3ccc(F)cc3)CNC(c3ccccn3)=N2)cc1
pIC50 [1]: 6.80

SMILES: N#Cc1ccnc(C2=NC(c3ccc(F)cc3)(c3ccc(F)cc3)CN2)c1
pIC50 [1]: 8.70
concentration at 2 h [2]: 1300 nM
Drug uptake (Brain): 6.4 nmol/g
concentration at 2 h [3]: 25 nM
Kp at 2 h [4]: 4.9
Ratio [5]: 0.004

SMILES: Fc1ccc(C2(c3ccc(F)cc3)CNC(c3ccc(Cl)cc3)=N2)cc1
pIC50 [1]: 6.89

SMILES: N#Cc1cccc(C2=NC(c3ccc(F)cc3)(c3ccc(F)cc3)CN2)n1
pIC50 [1]: 7.41

SMILES: N#Cc1cc(C2=NC(c3ccc(F)cc3)(c3ccc(F)cc3)CN2)ccn1
pIC50 [1]: 8.32

SMILES: Fc1ccc(C2(c3ccc(F)cc3)CNC(c3ccncc3)=N2)cc1
pIC50 [1]: 6.80

SMILES: c1ccc(C2=NC(c3ccccc3)(c3ccccc3)CN2)cc1
pIC50 [1]: 7.27

SMILES: Fc1ccc(C2(c3ccc(F)cc3)CNC(c3cncnc3)=N2)cc1
pIC50 [1]: 7.33

SMILES: Fc1ccc(C2(c3ccc(F)cc3)CNC(c3ccsc3)=N2)cc1
pIC50 [1]: 7.03

SMILES: Fc1ccc(C2(c3ccc(F)cc3)CNC(c3ccccc3Cl)=N2)cc1
pIC50 [1]: 6.20

Now from value to compound:

pIC50 [1]: 7.49
SMILES: Fc1ccc(C2(c3ccc(F)cc3)CNC(c3ccccc3)=N2)cc1

pIC50 [1]: < 6.00
SMILES: CN(C)c1cccc(C2=NC(c3ccc(F)cc3)(c3ccc(F)cc3)CN2)c1

pIC50 [1]: 6.57
SMILES: COC(=O)c1cccc(C2=NC(c3ccc(F)cc3)(c3ccc(F)cc3)CN2)c1

pIC50 [1]: 8.21
SMILES: Fc1ccc(C2(c3ccc(F)cc3)CNC(c3cccc(C(F)(F)F)c3)=N2)cc1

pIC50 [1]: 8.37
SMILES: O=[N+]([O-])c1cccc(C2=NC(c3ccc(F)cc3)(c3ccc(F)cc3)CN2)c1

pIC50 [1]: 7.52
SMILES: Cc1cccc(C2=NC(c3ccc(F)cc3)(c3ccc(F)cc3)CN2)c1

pIC50 [1]: 8.00
SMILES: Fc1ccc(C2(c3ccc(F)cc3)CNC(c3cccc(F)c3)=N2)cc1

pIC50 [1]: 8.57
concentration at 2 h [2]: 1400 nM
Drug uptake (Brain): 8.1 nmol/g
concentration at 2 h [3]: 27 nM
Kp at 2 h [4]: 5.8
Ratio [5]: 0.003
SMILES: N#Cc1cccc(C2=NC(c3ccc(F)cc3)(c3ccc(F)cc3)CN2)c1

pIC50 [1]: 7.29
SMILES: COc1cccc(C2=NC(c3ccc(F)cc3)(c3ccc(F)cc3)CN2)c1

pIC50 [1]: 8.27
SMILES: Fc1ccc(C2(c3ccc(F)cc3)CNC(c3cccc(Cl)c3)=N2)cc1

pIC50 [1]: 8.06
SMILES: O=Cc1cccc(C2=NC(c3ccc(F)cc3)(c3ccc(F)cc3)CN2)c1

pIC50 [1]: 8.04
SMILES: CS(=O)(=O)c1cccc(C2=NC(c3ccc(F)cc3)(c3ccc(F)cc3)CN2)c1

pIC50 [1]: 7.36
SMILES: CC(=O)c1cccc(C2=NC(c3ccc(F)cc3)(c3ccc(F)cc3)CN2)c1

pIC50 [1]: 6.52
SMILES: Nc1cccc(C2=NC(c3ccc(F)cc3)(c3ccc(F)cc3)CN2)c1

pIC50 [1]: 7.23
SMILES: OCc1cccc(C2=NC(c3ccc(F)cc3)(c3ccc(F)cc3)CN2)c1

pIC50 [1]: 8.32
SMILES: Fc1ccc(C2(c3ccc(F)cc3)CNC(c3cccc(Br)c3)=N2)cc1
